# Experiments:
# HaCaT [1] = test: Antiproliferative activity against human HaCaT cells after 3 days by sulforhodamine B assay; format: functional, cell-based; conditions: 72 h
# Method in brief: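 HaCaT keratinocytes kept in DMEM with 5% FCS, trypsinized and seeded at 4000 cells/0.2 mL/well in 96-well plates. Medium swapped after 24 h for fresh medium with graded compound concentrations. Proliferation read by sulforhodamine B colorimetry after 3 days. IC50 taken as the average of at least two independent measurements.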
# HaCaT [2] = test: Antimitotic activity against human HaCaT cells assessed as mitotic index at 1.5 uM after 20 hrs; format: functional
# Method in brief: (§1)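 HaCaT cells grown in DMEM with 5% FCS, seeded in chamber slides at 24000 cells/0.4 ml/well. After 24 h, medium replaced with fresh medium containing the stated compound concentration, then 20 h incubation. Cells fixed in 90% acetone for 5 min at room temperature. DNA stained with DAPI (0.5 μg/ml, 1 h, RT). Metaphase-arrested cells scored by fluorescence microscopy, at least 300 cells per concentration. Mitotic index = 100% × mitotic/total cells.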
# HaCaT [3] = test: Antimitotic activity against human HaCaT cells assessed as mitotic index at 1 uM after 20 hrs; format: functional; method in brief: as §1
# HaCaT [4] = test: Antimitotic activity against human HaCaT cells assessed as mitotic index at 100 uM after 20 hrs; format: functional; method in brief: as §1
# HaCaT [5] = test: Antimitotic activity against human HaCaT cells assessed as mitotic index at 0.5 uM after 20 hrs; format: functional; method in brief: as §1
# HaCaT [6] = test: Antimitotic activity against human HaCaT cells assessed as mitotic index at 20 uM after 20 hrs; format: functional; method in brief: as §1
# HaCaT [7] = test: Antimitotic activity against human HaCaT cells assessed as mitotic index at 2 uM after 20 hrs; format: functional; method in brief: as §1
# HaCaT [8] = test: Antimitotic activity against human HaCaT cells assessed as mitotic index at 3 uM after 20 hrs; format: functional; method in brief: as §1
# HaCaT [9] = test: Antimitotic activity against human HaCaT cells assessed as mitotic index at 30 uM after 20 hrs; format: functional; method in brief: as §1
# HaCaT [10] = test: Antimitotic activity against human HaCaT cells assessed as mitotic index at 0.2 uM after 20 hrs; format: functional; method in brief: as §1
# Tubulin = Tubulin (Sus scrofa, UniProt P02554+P02550); test: Inhibition of pig brain tubulin polymerization
# Method in brief: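 Pig brain tubulin purified by three warm/cold assembly cycles in 1 M monosodium glutamate pH 6.6 with 1 mM GTP. Compound (DMSO, 4% v/v final) preincubated with tubulin 15 min at 30 °C in 0.8 M glutamate pH 6.6 without GTP. Samples then chilled, given GTP, and shifted from 0 °C to 30 °C. Turbidity read at 350 nm. IC50 is 50% inhibition of polymerization extent at 20 min, by linear interpolation.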
# Tubulin (Sus scrofa) = Tubulin (Sus scrofa) (UniProt P02554+P02550); test: Binding affinity to pig brain tubulin at 10 uM after 15 mins relative to control
# HaCaT [11] = test: Antimitotic activity against human HaCaT cells assessed as mitotic index at 10 uM after 20 hrs; format: functional; method in brief: as §1
# HaCaT [12] = test: Antimitotic activity against human HaCaT cells assessed as mitotic index at 50 uM after 20 hrs; format: functional; method in brief: as §1
# HaCaT [13] = test: Antimitotic activity against human HaCaT cells assessed as mitotic index at 0.4 uM after 20 hrs; format: functional; method in brief: as §1
# HaCaT [14] = test: Antimitotic activity against human HaCaT cells assessed as mitotic index at 2.5 uM after 20 hrs; format: functional; method in brief: as §1
# Tubulin (Sus scrofa), sequence (P02550 whole entry, looked up): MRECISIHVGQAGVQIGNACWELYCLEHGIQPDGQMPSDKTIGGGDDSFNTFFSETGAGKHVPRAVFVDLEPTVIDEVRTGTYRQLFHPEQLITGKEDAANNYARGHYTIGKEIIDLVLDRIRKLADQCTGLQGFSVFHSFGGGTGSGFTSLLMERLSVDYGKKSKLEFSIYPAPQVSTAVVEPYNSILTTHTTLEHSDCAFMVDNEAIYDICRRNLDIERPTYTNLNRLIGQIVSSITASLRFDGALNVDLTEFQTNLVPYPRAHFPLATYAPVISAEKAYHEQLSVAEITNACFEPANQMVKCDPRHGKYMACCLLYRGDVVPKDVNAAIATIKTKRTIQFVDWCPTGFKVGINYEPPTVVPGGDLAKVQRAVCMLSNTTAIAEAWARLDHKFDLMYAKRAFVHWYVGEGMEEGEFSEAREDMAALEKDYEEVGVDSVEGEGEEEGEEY
# Tubulin (Sus scrofa), sequence (P02554 whole entry, looked up): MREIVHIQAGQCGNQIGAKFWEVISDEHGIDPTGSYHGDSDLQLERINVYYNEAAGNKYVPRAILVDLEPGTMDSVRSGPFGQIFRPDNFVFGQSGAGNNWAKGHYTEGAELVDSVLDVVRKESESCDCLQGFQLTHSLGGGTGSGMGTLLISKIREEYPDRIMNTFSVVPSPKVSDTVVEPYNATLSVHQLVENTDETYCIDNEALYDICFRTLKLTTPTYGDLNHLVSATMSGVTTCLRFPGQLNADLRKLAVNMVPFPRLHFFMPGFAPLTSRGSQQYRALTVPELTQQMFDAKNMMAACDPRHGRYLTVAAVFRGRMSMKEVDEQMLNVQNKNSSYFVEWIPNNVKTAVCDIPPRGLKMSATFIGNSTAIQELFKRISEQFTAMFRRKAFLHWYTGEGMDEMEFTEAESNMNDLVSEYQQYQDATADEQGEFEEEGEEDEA
compound,measurement,setting,value
COC(=O)c1cc(CCc2cc(OC)ccc2C(C)=O)ccc1O,IC50,HaCaT [1],41 nM
same,Activity,HaCaT [2],46%
CCc1cccc(OC)c1CCc1ccc(O)c(C(=O)OC)c1,Activity,HaCaT [3],50%
same,IC50,HaCaT [1],200 nM
COC(=O)c1cc(CCc2ccc(OC)cc2OC)ccc1O,IC50,HaCaT [1],19000 nM
same,Activity,HaCaT [4],7.2%
COC(=O)c1cc(CCc2cccc(OC)c2OC)ccc1O,IC50,HaCaT [1],33000 nM
same,Activity,HaCaT [4],3.7%
CCOc1ccc(OC)c(CCc2ccc(O)c(C(=O)OC)c2)c1,IC50,HaCaT [1],540 nM
same,Activity,HaCaT [5],31%
COC(=O)c1cc(CCc2cc(O)ccc2OC)ccc1O,IC50,HaCaT [1],8700 nM
same,Activity,HaCaT [6],57%
COC(=O)c1cc(CCc2cc(OC)ccc2O)ccc1O,Activity,HaCaT [7],27%
same,IC50,HaCaT [1],1100 nM
COC(=O)c1cc(CCc2cc(OC)ccc2N(C)C)ccc1O,IC50,HaCaT [1],650 nM
same,Activity,HaCaT [8],42%
COC(=O)c1cc(CCc2ccccc2OC)ccc1O,IC50,HaCaT [1],20000 nM
same,Activity,HaCaT [9],16%
COC(=O)c1cc(CCc2cc(OC)ccc2OC)ccc1O,IC50,HaCaT [1],47 nM
same,Activity,HaCaT [10],36%
same,IC50,Tubulin,1000 nM
same,Activity,Tubulin (Sus scrofa),43%
CCc1ccc(CC)c(CCc2ccc(O)c(C(=O)OC)c2)c1,Activity,HaCaT [7],30%
same,IC50,HaCaT [1],650 nM
COC(=O)c1cc(CCc2cc(OC(C)=O)ccc2OC(C)=O)ccc1O,IC50,HaCaT [1],24000 nM
COC(=O)c1cc(CCc2cc(OC)c(OC)c(OC)c2)ccc1O,IC50,HaCaT [1],3500 nM
same,Activity,HaCaT [11],18%
COC(=O)c1cc(CCc2cc(O)ccc2O)ccc1O,IC50,HaCaT [1],21000 nM
same,Activity,HaCaT [12],2.2%
COC(=O)c1cc(CCc2cc(C(C)=O)ccc2OC)ccc1O,Activity,HaCaT [7],26%
same,IC50,HaCaT [1],660 nM
COC(=O)c1cc(CCc2c(OC)ccc(OC)c2OC)ccc1O,IC50,HaCaT [1],3500 nM
same,Activity,HaCaT [11],25%
COC(=O)c1cc(CCc2c(OC)cccc2OC)ccc1O,IC50,HaCaT [1],110 nM
same,Activity,HaCaT [13],24%
COC(=O)c1cc(CCc2cc(OC)ccc2Br)ccc1O,Activity,HaCaT [3],20%
same,IC50,HaCaT [1],210 nM
CCOc1ccc(OC)cc1CCc1ccc(O)c(C(=O)OC)c1,IC50,HaCaT [1],120 nM
same,Activity,HaCaT [10],38%
COC(=O)c1cc(CCc2cc(OC)c(C(C)(C)C)cc2C(C)=O)ccc1O,IC50,HaCaT [1],8200 nM
same,Activity,HaCaT [4],4.4%
COC(=O)c1cc(CCc2cc(SC)ccc2OC)ccc1O,IC50,HaCaT [1],860 nM
same,Activity,HaCaT [14],37%
COC(=O)c1cc(CCc2cccc(OC)c2)ccc1O,IC50,HaCaT [1],37000 nM
same,Activity,HaCaT [4],36%
CCOc1ccc(OCC)c(CCc2ccc(O)c(C(=O)OC)c2)c1,IC50,HaCaT [1],380 nM
same,Activity,HaCaT [8],20%
COC(=O)c1cc(CCc2cc(N(C)C)ccc2OC)ccc1O,IC50,HaCaT [1],920 nM
same,Activity,HaCaT [14],28%
CCc1ccc(OC)c(CCc2ccc(O)c(C(=O)OC)c2)c1,Activity,HaCaT [3],44%
same,IC50,HaCaT [1],430 nM
COC(=O)c1cc(CCc2ccc3c(c2)OCO3)ccc1O,IC50,HaCaT [1],36000 nM
same,Activity,HaCaT [4],2.9%
COC(=O)c1cc(CCc2cc(Cl)ccc2OC)ccc1O,IC50,HaCaT [1],6900 nM
same,Activity,HaCaT [9],27%
CCc1ccc(OC)cc1CCc1ccc(O)c(C(=O)OC)c1,IC50,HaCaT [1],130 nM
same,Activity,HaCaT [13],47%

# Source: ChEMBL document CHEMBL1156620, “Structure-activity relationship studies on a novel class of antiproliferative agents derived from Lavendustin A. Part I: Ring A modifications” (Bioorg Med Chem, 2008)
